ChEMBL document CHEMBL1821590, “Novel dihydropyrimidines and its pyrazole derivatives: synthesis and pharmacological screening” (Eur J Med Chem, 2011)
In brackets after ≈: the same amount, converted by molar mass.

Experiments:
Format in all cases: functional
[1] = Antioxidant activity assessed as nitric oxide radical scavenging activity after 150 mins
Outline: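 10 mM sodium nitroprusside (4 mL), PBS pH 7.4 (1 mL) and sample or ascorbic acid in DMSO (1 mL, 12.5–100 µg/mL), incubated 150 min at 25 °C. Nitrite detected with sulphanilic acid (5 min) then naphthylethylenediamine (30 min, diffused light). Read at […]. Triplicate. % inhibition = [1 − (Vt/Vc)] × 100. IC50 derived from it.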

[2] = Antioxidant activity assessed as hydrogen peroxide scavenging activity after 10 mins
Outline: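 H2O2 (20 mM) in PBS pH 7.4. 1 mL of sample or ascorbic acid in methanol (12.5–100 µg/mL) added to 2 mL H2O2 solution. A230 read after 10 min. % inhibition = [1 − (Vt/Vc)] × 100. Triplicate, averaged. IC50 derived from % inhibition across concentrations.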

[3] = Antioxidant activity assessed as inhibition of lipid peroxidation using egg lecithin liposomes incubated for 1 hr
Outline: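 Egg lecithin (3 mg/mL, phosphate buffer pH 7.4) sonicated 10 min to form liposomes. Sample or ascorbic acid (12.5–100 µg/mL) added. Peroxidation induced with FeCl3 and L-ascorbic acid, 1 h at 37 °C. Stopped with HCl/TCA/TBA/BHA, boiled 15 min, centrifuged, supernatant read at 532 nm. Triplicate. % inhibition vs control. IC50 derived.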

[4] = Antioxidant activity assessed as potassium ferricyanide ion reducing power after 20 mins
Outline: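 Oyaizu method. Samples or ascorbic acid in DMF (12.5–100 µg/mL) mixed with 0.2 M phosphate buffer pH 6.6 and 1% potassium ferricyanide, 20 min at 50 °C. 10% TCA added, centrifuged. Supernatant mixed with water and 0.1% FeCl3, read at 700 nm. % = [(Vt/Vc) − 1] × 100. IC50 derived.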

[5] = Antiinflammatory activity assessed as inhibition of albumin denaturation at 100 ug/ml by UV-visible spectrophotometry
Outline: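 Compounds dissolved in minimal DMF, diluted in PBS pH 7.4 (final DMF <2.5%). 1 mL test solution (100 µg/mL) plus 1 mL 1% albumin in PBS, 15 min at 27 ± 1 °C, then heated 10 min at 60 ± 1 °C. After cooling, turbidity read at 660 nm. % inhibition = [(Vt/Vc) − 1] × 100 against a no-drug control. Triplicate, averaged. Diclofenac standard.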

Metaphire posthuma [6] = assay: Anthelmintic activity against Pheretima posthuma assessed as time taken for complete parasite paralysis at 0.1% w/v
Outline: (§1)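 Earthworms (Pheretima posthuma) exposed to test solutions at 0.1, 0.2 and 0.5% w/v; time in minutes to complete paralysis (worms motionless) recorded. Albendazole as standard. Mean of three determinations ± S.D.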

Metaphire posthuma [7] = assay: Anthelmintic activity against Pheretima posthuma assessed as time taken for complete parasite paralysis at 0.2% w/v; outline: as §1
Metaphire posthuma [8] = assay: Anthelmintic activity against Pheretima posthuma assessed as time taken for complete parasite paralysis at 0.5% w/v; outline: as §1
Metaphire posthuma [9] = assay: Anthelmintic activity against Pheretima posthuma assessed as time taken for parasite death at 0.1% w/v
Outline: (§2)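 Earthworms (Pheretima posthuma, spelled Perituma posthuma in text) exposed to test compounds at 0.1, 0.2 and 0.5% w/v. Albendazole served as standard, with an untreated control. Paralysis was recorded as the time until worms became motionless, then time to death was recorded, in minutes. Each value is the mean of three determinations with S.D.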

Metaphire posthuma [10] = assay: Anthelmintic activity against Pheretima posthuma assessed as time taken for parasite death at 0.2% w/v; outline: as §2
Metaphire posthuma [11] = assay: Anthelmintic activity against Pheretima posthuma assessed as time taken for parasite death at 0.5% w/v; outline: as §2
Escherichia coli [12] = assay: Antimicrobial activity against Escherichia coli at 25 ug/ml by agar plate diffusion technique; conditions: read-out: IZ
Outline: (§3)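 Agar plate diffusion against E. coli, P. aeruginosa, S. aureus and B. subtilis, with compounds at 25, 50 and 100 µg/mL. Streptomycin as standard.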

Escherichia coli [13] = assay: Antimicrobial activity against Escherichia coli at 50 ug/ml by agar plate diffusion technique; conditions: read-out: IZ; outline: as §3
Escherichia coli [14] = assay: Antimicrobial activity against Escherichia coli at 100 ug/ml by agar plate diffusion technique; conditions: read-out: IZ; outline: as §3
Pseudomonas aeruginosa [15] = assay: Antimicrobial activity against Pseudomonas aeruginosa at 25 ug/ml by agar plate diffusion technique; conditions: read-out: IZ; outline: as §3
Pseudomonas aeruginosa [16] = assay: Antimicrobial activity against Pseudomonas aeruginosa at 50 ug/ml by agar plate diffusion technique; conditions: read-out: IZ; outline: as §3
Pseudomonas aeruginosa [17] = assay: Antimicrobial activity against Pseudomonas aeruginosa at 100 ug/ml by agar plate diffusion technique; conditions: read-out: IZ; outline: as §3
Bacillus subtilis [18] = assay: Antimicrobial activity against Bacillus subtilis at 25 ug/ml by agar plate diffusion technique; conditions: read-out: IZ; outline: as §3
Bacillus subtilis [19] = assay: Antimicrobial activity against Bacillus subtilis at 50 ug/ml by agar plate diffusion technique; conditions: read-out: IZ; outline: as §3
Bacillus subtilis [20] = assay: Antimicrobial activity against Bacillus subtilis at 100 ug/ml by agar plate diffusion technique; conditions: read-out: IZ; outline: as §3
Staphylococcus aureus [21] = assay: Antimicrobial activity against Staphylococcus aureus at 25 ug/ml by agar plate diffusion technique; conditions: read-out: IZ; outline: as §3
Staphylococcus aureus [22] = assay: Antimicrobial activity against Staphylococcus aureus at 50 ug/ml by agar plate diffusion technique; conditions: read-out: IZ; outline: as §3
Staphylococcus aureus [23] = assay: Antimicrobial activity against Staphylococcus aureus at 100 ug/ml by agar plate diffusion technique; conditions: read-out: IZ; outline: as §3
Candida albicans [24] = assay: Antimicrobial activity against Candida albicans at 25 ug/ml by paper disc method; conditions: read-out: IZ
Outline: (§4)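 Paper disc method against A. niger and C. albicans, with compounds at 25, 50 and 100 µg/mL. Amphotericin-B as standard.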

Candida albicans [25] = assay: Antimicrobial activity against Candida albicans at 50 ug/ml by paper disc method; conditions: read-out: IZ; outline: as §4
Candida albicans [26] = assay: Antimicrobial activity against Candida albicans at 100 ug/ml by paper disc method; conditions: read-out: IZ; outline: as §4
Aspergillus niger [27] = assay: Antimicrobial activity against Aspergillus niger at 25 ug/ml by paper disc method; conditions: read-out: IZ; outline: as §4
Aspergillus niger [28] = assay: Antimicrobial activity against Aspergillus niger at 50 ug/ml by paper disc method; conditions: read-out: IZ; outline: as §4
Aspergillus niger [29] = assay: Antimicrobial activity against Aspergillus niger at 100 ug/ml by paper disc method; conditions: read-out: IZ; outline: as §4

SMILES	IC50 [1]	IC50 [2]	IC50 [3]	IC50 [4]	inhibition [5]	Time (Metaphire posthuma [6])	Time (Metaphire posthuma [7])	Time (Metaphire posthuma [8])	Time (Metaphire posthuma [9])	Time (Metaphire posthuma [10])	Time (Metaphire posthuma [11])	zone of inhibition at 25 µg/mL (Escherichia coli [12])	zone of inhibition at 50 µg/mL (Escherichia coli [13])	zone of inhibition at 100 µg/mL (Escherichia coli [14])	zone of inhibition at 25 µg/mL (Pseudomonas aeruginosa [15])	zone of inhibition at 50 µg/mL (Pseudomonas aeruginosa [16])	zone of inhibition at 100 µg/mL (Pseudomonas aeruginosa [17])	zone of inhibition at 25 µg/mL (Bacillus subtilis [18])	zone of inhibition at 50 µg/mL (Bacillus subtilis [19])	zone of inhibition at 100 µg/mL (Bacillus subtilis [20])	also measured
CSc1nc(-c2cccc(O)c2O)c(C#N)c(=O)n1C	53 µg/mL (≈ 183 µM)	37 µg/mL (≈ 128 µM)	41 µg/mL (≈ 142 µM)	48 µg/mL (≈ 166 µM)	44.1%	58.04 min	62.28 min	50.1 min	65.29 min	65.5 min	61.02 min	7.28 mm	8.78 mm	10.4 mm	7.67 mm	8.12 mm	12.7 mm	13 mm	15.8 mm	24.4 mm	zone of inhibition at 25 µg/mL (Staphylococcus aureus [21]): 8.7 mm; zone of inhibition at 50 µg/mL (Staphylococcus aureus [22]): 10.6 mm; zone of inhibition at 100 µg/mL (Staphylococcus aureus [23]): 13.6 mm; zone of inhibition at 25 µg/mL (Candida albicans [24]): 9.48 mm; zone of inhibition at 50 µg/mL (Candida albicans [25]): 13.9 mm; zone of inhibition at 100 µg/mL (Candida albicans [26]): 21 mm; zone of inhibition at 25 µg/mL (Aspergillus niger [27]): 8.4 mm; zone of inhibition at 50 µg/mL (Aspergillus niger [28]): 10.8 mm; zone of inhibition at 100 µg/mL (Aspergillus niger [29]): 17.1 mm
CSc1nc(-c2ccccc2Cl)c(C#N)c(=O)n1C	81 µg/mL (≈ 278 µM)	67 µg/mL (≈ 230 µM)	72 µg/mL (≈ 247 µM)	76 µg/mL (≈ 260 µM)	72.2%	55.29 min	40.27 min	40.61 min	72.39 min	55.8 min	50.24 min	9.64 mm	10.2 mm	12.4 mm	8.52 mm	10.4 mm	12 mm	14.2 mm	19.3 mm	28.8 mm	zone of inhibition at 25 µg/mL (Staphylococcus aureus [21]): 9.4 mm; zone of inhibition at 50 µg/mL (Staphylococcus aureus [22]): 12.3 mm; zone of inhibition at 100 µg/mL (Staphylococcus aureus [23]): 16.8 mm; zone of inhibition at 25 µg/mL (Candida albicans [24]): 9.18 mm; zone of inhibition at 50 µg/mL (Candida albicans [25]): 13.8 mm; zone of inhibition at 100 µg/mL (Candida albicans [26]): 20.8 mm; zone of inhibition at 25 µg/mL (Aspergillus niger [27]): 10.6 mm; zone of inhibition at 50 µg/mL (Aspergillus niger [28]): 10.6 mm; zone of inhibition at 100 µg/mL (Aspergillus niger [29]): 17.5 mm
CSc1nc(-c2ccccc2F)c(C#N)c(=O)n1C	78 µg/mL (≈ 283 µM)	63 µg/mL (≈ 229 µM)	58 µg/mL (≈ 211 µM)	61 µg/mL (≈ 222 µM)	69.3%	72.34 min	71.4 min	55.17 min	90.4 min	85.73 min	69.54 min	10.9 mm	13.8 mm	14.2 mm	9.17 mm	10.4 mm	11.8 mm	16.9 mm	20.2 mm	29.4 mm	zone of inhibition at 25 µg/mL (Staphylococcus aureus [21]): 12.2 mm; zone of inhibition at 50 µg/mL (Staphylococcus aureus [22]): 15.3 mm; zone of inhibition at 100 µg/mL (Staphylococcus aureus [23]): 20.9 mm; zone of inhibition at 25 µg/mL (Candida albicans [24]): 10.8 mm; zone of inhibition at 50 µg/mL (Candida albicans [25]): 12.1 mm; zone of inhibition at 100 µg/mL (Candida albicans [26]): 16 mm; zone of inhibition at 25 µg/mL (Aspergillus niger [27]): 12.7 mm; zone of inhibition at 50 µg/mL (Aspergillus niger [28]): 14.9 mm; zone of inhibition at 100 µg/mL (Aspergillus niger [29]): 22.7 mm
